Series [1] has as its system Liver microsome. Description: Drug level in Sprague-Dawley rat liver microsomes treated with 10 uM 20(S)-ginsenoside Rh2 for 60 mins by MS2 spectra. Format: ADME. The following applies: 1 h. An outline of the steps: (§1)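 Rh2 at 10 μM final (from methanol stock; 0.1% v/v methanol final) in 100 mM potassium phosphate pH 7.4 with 2 mM NADPH, open-to-air tubes at 37°C. 3 min preincubation, then started with liver microsomes or S9 at 1 mg/ml protein. Incubated 60 min, stopped with equal volume ice-cold acetonitrile. Controls lacked NADPH; duplicates. Metabolites detected by LC/ion-trap MSn.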
(Liver microsomes are vesicles of endoplasmic reticulum, rich in cytochrome P450 enzymes.)

Series [2] deals with Liver microsome. Description: Drug level in beagle dog liver microsomes treated with 10 uM 20(S)-ginsenoside Rh2 for 60 mins by MS2 spectra. The following applies: 1 h. Format: ADME, Canis lupus familiaris. A digest of the protocol:
as §1

Another series deals with Cytochrome P450 3A5 (Homo sapiens, UniProt P20815). In words: Drug level in human recombinant CYP3A5 treated with 10 uM 20(S)-ginsenoside Rh2 for 60 mins by MS2 spectra. The series is classed as ADME. The following applies: recombinant enzyme, 1 h. A digest of the protocol:
(§2)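 Recombinant human P450 (50 nM) with 10 μM Rh2 under the microsomal conditions: 100 mM potassium phosphate pH 7.4, 2 mM NADPH, 37°C for 60 min. Stopped with equal volume ice-cold acetonitrile. Run in duplicate; products analysed by LC/ion-trap MSn.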

Series [3] deals with Liver. In words: Drug level in CD-1 mouse liver microsomes treated with 10 uM 20(S)-ginsenoside Rh2 for 60 mins by MS2 spectra. The series is classed as ADME. The following applies: 1 h. A digest of the protocol:
as §1

The nature of series [4]: Retention time in cynomolgus monkey liver microsomes treated with 10 uM 20(S)-ginsenoside Rh2 by MS2 spectra. The series is classed as ADME, Macaca fascicularis. A digest of the protocol: (§3)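 Samples: incubation mixed with equal volume methanol, centrifuged at 14,000g for 5 min, dried under nitrogen at 40°C, reconstituted. Separated on Eclipse XDB-C18 (4.6 × 150 mm, 5 μm) at 0.5 ml/min. Gradient: 0.1% formic acid in methanol against 0.1% formic acid in 5 mM ammonium acetate, 70% to 100% organic over 17 min. Ion-trap MSn detection.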

The target in the next series is Cytochrome P450 3A4 (Homo sapiens, UniProt P08684). Description: Drug level in human recombinant CYP3A4 treated with 10 uM 20(S)-ginsenoside Rh2 for 60 mins by MS2 spectra. Format: ADME. The following applies: recombinant enzyme, 1 h. A digest of the protocol: as §2
Series [5] concerns Liver microsome. In words: Drug level in human liver microsomes treated with 10 uM 20(S)-ginsenoside Rh2 for 60 mins by MS2 spectra. The series is classed as ADME. The following applies: 1 h. An outline of the steps: as §1
In series [6] the test system is Liver. Description: Drug level in human liver S9 fraction treated with 10 uM 20(S)-ginsenoside Rh2 for 60 mins by MS2 spectra. The series is classed as ADME, subcellular. The following applies: s9, 1 h. A digest of the protocol:
as §1

Series [7] can be described thus: Drug level in cynomolgus monkey liver microsomes treated with 10 uM 20(S)-ginsenoside Rh2 for 60 mins by MS2 spectra. Format: ADME, Macaca fascicularis. The following applies: 1 h. A digest of the protocol:
as §1

The subject of series [8] is Liver cytosol. Description: Drug metabolism in human liver cytosol assessed as 26-carboxy,20(S)-Ginsenoside Rh2 formation at 10 uM by LC/MS analysis in presence of 50 uM 4-methylpyrazole alcohol dehydrogenase inhibitor. The series is classed as ADME. A digest of the protocol: (§4)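 Pooled human liver cytosol (1 mg/ml) with 2 mM NAD+ and inhibitor in 100 mM potassium phosphate pH 7.4; inhibitors given from DMSO, 0.1% v/v final. After 15 min preincubation at 37°C, started with 10 μM M1-1 or 26-aldehyde-Rh2. Run 60 min, stopped with ice-cold acetonitrile. Duplicates, uninhibited controls; M2-3 acid measured by LC/MSn.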

The test system of series [9] is Liver cytosol. Description: Drug metabolism in human liver cytosol assessed as 26-carboxy,20(S)-Ginsenoside Rh2 formation at 10 uM by LC/MS analysis in presence of 100 uM raloxifene aldehyde oxidase inhibitor. The following applies: in the assay text read “100 nM raloxifene” for “100 uM raloxifene”. The series is classed as ADME. A digest of the protocol: as §4

For series [10], the system named is Liver. Description: Retention time in human liver S9 fraction treated with 10 uM 20(S)-ginsenoside Rh2 by MS2 spectra. The series is classed as ADME, subcellular. A digest of the protocol: as §3
The subject of series [11] is Liver microsome. Description: Retention time in human liver microsomes treated with 10 uM 20(S)-ginsenoside Rh2 by MS2 spectra. Format: ADME. An outline of the steps: as §3
Series [12] relates to Liver cytosol. In words: Drug metabolism in human liver cytosol assessed as 26-carboxy,20(S)-Ginsenoside Rh2 formation at 10 uM by LC/MS analysis in presence of 50 uM disulfiram aldehyde dehydrogenase inhibitor. Format: ADME. A digest of the protocol:
as §4

The values below come from ChEMBL document CHEMBL3525925, “In vitro studies on the oxidative metabolism of 20(s)-ginsenoside Rh2 in human, monkey, dog, rat, and mouse liver microsomes, and human liver s9” (Drug Metab Dispos, 2012).

Molecules are shown by their SMILES.

Chain of Cytochrome P450 3A5 (P20815 whole entry): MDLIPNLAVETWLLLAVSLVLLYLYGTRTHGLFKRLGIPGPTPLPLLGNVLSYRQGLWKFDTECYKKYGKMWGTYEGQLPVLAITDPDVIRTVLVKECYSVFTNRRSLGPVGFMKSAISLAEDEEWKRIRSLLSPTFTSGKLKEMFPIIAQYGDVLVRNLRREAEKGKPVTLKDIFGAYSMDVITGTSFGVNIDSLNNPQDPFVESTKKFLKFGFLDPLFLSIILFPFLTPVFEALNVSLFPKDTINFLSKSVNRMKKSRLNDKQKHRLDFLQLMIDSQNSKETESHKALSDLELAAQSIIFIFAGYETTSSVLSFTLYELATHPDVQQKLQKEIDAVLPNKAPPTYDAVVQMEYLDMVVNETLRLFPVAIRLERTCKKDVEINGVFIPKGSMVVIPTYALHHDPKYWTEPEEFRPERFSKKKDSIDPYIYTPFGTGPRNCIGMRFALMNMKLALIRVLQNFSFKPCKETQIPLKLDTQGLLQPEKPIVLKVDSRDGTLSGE
Chain of Cytochrome P450 3A4 (P08684 whole entry): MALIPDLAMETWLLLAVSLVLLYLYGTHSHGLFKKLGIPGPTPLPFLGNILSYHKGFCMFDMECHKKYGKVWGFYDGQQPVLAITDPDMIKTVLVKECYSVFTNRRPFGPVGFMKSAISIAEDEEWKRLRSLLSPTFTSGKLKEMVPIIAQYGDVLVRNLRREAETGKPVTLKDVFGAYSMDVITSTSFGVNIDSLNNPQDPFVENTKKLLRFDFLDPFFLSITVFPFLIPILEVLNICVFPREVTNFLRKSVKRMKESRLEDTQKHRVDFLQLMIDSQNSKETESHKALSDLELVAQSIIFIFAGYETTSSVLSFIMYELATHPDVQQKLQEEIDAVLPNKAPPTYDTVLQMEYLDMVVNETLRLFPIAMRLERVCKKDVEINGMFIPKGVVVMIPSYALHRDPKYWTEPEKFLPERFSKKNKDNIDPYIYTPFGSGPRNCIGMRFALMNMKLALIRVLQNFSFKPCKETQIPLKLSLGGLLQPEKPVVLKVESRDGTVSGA

As to `CC(C)(O)C(CC[C@](C)(O)[C@H]1CC[C@]2(C)[C@@H]1[C@H](O)C[C@@H]1[C@@]3(C)CC[C@H](O[C@@H]4O[C@H](CO)[C@@H](O)[C@H](O)[C@H]4O)C(C)(C)[C@@H]3CC[C@]12C)SC[C@H](NC(=O)CC[C@H](N)C(=O)O)C(=O)NCC(=O)O` (stereo not given in full), the Drug metabolism entry in the series with Liver microsome [1], in the series on Liver microsome [2], on Cytochrome P450 3A5, with Liver [3], at Cytochrome P450 3A4 and with Liver microsome [5] was “metabolite_not_detected” throughout. Further, the results for the Drug metabolism result (in the series with Liver [6]; in series [7]) were “metabolite_not_detected” and “metabolite_detected”, respectively. The compound also registered a Retention_time in [4] of 10.6 min.

Consider `C/C(=C\CC[C@](C)(O)[C@H]1CC[C@]2(C)[C@@H]1[C@H](O)C[C@@H]1[C@@]3(C)CC[C@H](O[C@@H]4O[C@H](CO)[C@@H](O)[C@H](O)[C@H]4O)C(C)(C)[C@@H]3CC[C@]12C)CO`, for which the Drug metabolism result with Liver microsome [1] is reported as “metabolite_detected”; with Liver cytosol [8], “metabolite_not_detected”; in the series on Liver microsome [2] it was “metabolite_detected”; at Cytochrome P450 3A5 it was “metabolite_detected”; in the series on Liver [3], “metabolite_detected”; on Cytochrome P450 3A4, “metabolite_detected”. Moreover, the Drug metabolism entry with Liver cytosol [9] is reported as “metabolite_not_detected”; in the series with Liver microsome [5], “metabolite_detected”; with Liver [6] it was “metabolite_detected”; with Liver cytosol [12] it was “metabolite_not_detected”; in series [7], “metabolite_detected”. Besides, the Retention_time in the series with Liver [10] and in the series with Liver microsome [11] was 16.7 min each time.

As for `C/C(C=O)=C\CC[C@](C)(O)[C@H]1CC[C@]2(C)[C@@H]1[C@H](O)C[C@@H]1[C@@]3(C)CC[C@H](O[C@@H]4O[C@H](CO)[C@@H](O)[C@H](O)[C@H]4O)C(C)(C)[C@@H]3CC[C@]12C`, the Drug metabolism result in the series with Liver cytosol [8], in the series with Liver cytosol [9] and in the series with Liver cytosol [12] was “metabolite_not_detected” each time.

Turning to `CC1(C)[C@@H](O[C@@H]2O[C@H](CO)[C@@H](O)[C@H](O)[C@H]2O)CC[C@]2(C)[C@H]3C[C@@H](O)[C@@H]4[C@@H]([C@@](C)(O)CC[C@@H]5O[C@@]5(C)CO)CC[C@@]4(C)[C@]3(C)CC[C@@H]12`, the Drug metabolism entry in the series on Liver microsome [1] was “metabolite_detected”; with Liver microsome [2], “metabolite_not_detected”; on Cytochrome P450 3A5, “metabolite_not_detected”; with Liver [3] it was “metabolite_detected”; at Cytochrome P450 3A4, “metabolite_detected”; with Liver microsome [5] it was “metabolite_detected”. The Drug metabolism result (in the series on Liver [6]; in series [7]) was “metabolite_detected” each time. For the same compound, the Retention_time in the series with Liver [10] and in the series on Liver microsome [11] was 15.6 min in each case.
